One data set deals with Oocyte. The experiment in a line: Modulation of GABA alpha1beta2gamma2s receptor expressed in Xenopus laevis oocytes assessed as potentiation of GABA-induced chloride current at holding potential -70 mV at 300 nM by two-microelectrode voltage clamp technique relative to GABA. Type of data set: cell-based. In outline: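 Xenopus oocytes were injected with α1, β2 and γ2s cRNAs mixed 1:1:10 and stored at +18 °C in ND96 at pH 7.4. Chloride current was recorded by two-electrode voltage clamp at -70 mV and ambient temperature. Compound was co-applied with GABA at 3–7% of maximal current, set for each oocyte. Enhancement was calculated as (I(GABA+compound)/IGABA) − 1 with matched DMSO.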

The target in data set [1] is T1, GABA-A receptor; GABA-A site (alpha1/beta2 interface) (Homo sapiens, UniProt P14867+P47870).
T1 sequence (P14867 whole entry): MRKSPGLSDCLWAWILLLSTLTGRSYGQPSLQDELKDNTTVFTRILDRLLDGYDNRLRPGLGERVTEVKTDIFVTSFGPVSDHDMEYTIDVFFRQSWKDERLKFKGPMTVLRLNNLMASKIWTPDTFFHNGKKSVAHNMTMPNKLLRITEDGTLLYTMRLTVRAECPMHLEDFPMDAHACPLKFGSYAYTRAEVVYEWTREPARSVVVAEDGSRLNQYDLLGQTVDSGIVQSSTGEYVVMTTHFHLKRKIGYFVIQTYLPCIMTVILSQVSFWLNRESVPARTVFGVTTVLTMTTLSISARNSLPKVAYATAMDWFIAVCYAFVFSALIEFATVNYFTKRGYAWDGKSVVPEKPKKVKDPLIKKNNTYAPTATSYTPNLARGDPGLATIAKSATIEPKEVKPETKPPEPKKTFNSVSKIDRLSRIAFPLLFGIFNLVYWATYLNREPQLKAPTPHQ
T1 sequence (P47870 whole entry): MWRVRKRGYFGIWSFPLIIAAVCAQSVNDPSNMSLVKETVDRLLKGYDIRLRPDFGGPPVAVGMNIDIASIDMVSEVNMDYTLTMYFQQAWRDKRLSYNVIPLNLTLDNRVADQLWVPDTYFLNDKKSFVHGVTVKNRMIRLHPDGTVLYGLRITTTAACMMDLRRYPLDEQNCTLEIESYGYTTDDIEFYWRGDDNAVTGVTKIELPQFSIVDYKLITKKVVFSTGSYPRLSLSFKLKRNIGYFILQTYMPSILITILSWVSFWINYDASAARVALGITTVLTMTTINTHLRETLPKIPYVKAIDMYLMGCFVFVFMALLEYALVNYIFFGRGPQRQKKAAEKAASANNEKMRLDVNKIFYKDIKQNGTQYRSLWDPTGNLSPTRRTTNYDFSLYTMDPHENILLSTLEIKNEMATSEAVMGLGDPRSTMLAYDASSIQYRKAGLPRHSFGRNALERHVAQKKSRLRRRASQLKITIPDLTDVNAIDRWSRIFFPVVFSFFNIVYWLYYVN
Briefly: Modulation of GABA Aalpha1beta2 receptor expressed in Xenopus laevis oocytes assessed as potentiation of GABA-induced chloride current at holding potential -70 mV by two-microelectrode voltage clamp technique. In kind it is cell-based, Oocyte. An outline of the steps:
(§1)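 Stage V–VI Xenopus oocytes, defolliculated with 2 mg/mL collagenase, injected with α(1, 2, 3 or 5) and β2 cRNAs mixed 1:1, then kept at 18 °C in ND96 (pH 7.4). Enhancement = I(GABA+compound)/IGABA − 1. Curves were Hill-fitted for EC50. Bath DMSO was at most 0.3%, matched in controls.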

Data set [2] is described as follows: Octanol-water partition coefficient, log P of the compound. The note with it: read-out: logP. In kind it is physicochemical.
Data set [3] concerns the target T2, Gamma-aminobutyric acid receptor subunit alpha-2/beta-2 (Homo sapiens, UniProt P47869+P47870).
T2 sequence (P47870 whole entry): T1 sequence (P47870 whole entry)
T2 sequence (P47869 whole entry): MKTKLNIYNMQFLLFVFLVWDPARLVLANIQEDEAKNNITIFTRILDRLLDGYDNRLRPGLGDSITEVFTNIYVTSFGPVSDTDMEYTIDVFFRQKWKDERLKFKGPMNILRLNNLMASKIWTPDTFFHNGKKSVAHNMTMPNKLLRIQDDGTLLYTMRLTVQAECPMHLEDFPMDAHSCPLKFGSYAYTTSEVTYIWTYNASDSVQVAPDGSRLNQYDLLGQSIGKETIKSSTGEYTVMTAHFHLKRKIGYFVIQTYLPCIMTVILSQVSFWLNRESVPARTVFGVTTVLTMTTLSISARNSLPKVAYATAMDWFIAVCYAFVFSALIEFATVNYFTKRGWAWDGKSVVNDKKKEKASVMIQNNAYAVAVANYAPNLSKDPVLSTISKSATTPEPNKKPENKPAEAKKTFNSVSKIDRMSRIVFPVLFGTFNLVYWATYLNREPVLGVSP
The experiment in a line: Modulation of GABA Aalpha2beta2 receptor expressed in Xenopus laevis oocytes assessed as potentiation of GABA-induced chloride current at holding potential -70 mV by two-microelectrode voltage clamp technique. Type of data set: cell-based, Oocyte. An outline of the steps:
as §1

The target of data set [4] is T3, Gamma-aminobutyric acid receptor subunit alpha-3/ beta-2 (Homo sapiens, UniProt P34903+P47870).
T3 sequence (P47870 whole entry): T1 sequence (P47870 whole entry)
T3 sequence (P34903 whole entry): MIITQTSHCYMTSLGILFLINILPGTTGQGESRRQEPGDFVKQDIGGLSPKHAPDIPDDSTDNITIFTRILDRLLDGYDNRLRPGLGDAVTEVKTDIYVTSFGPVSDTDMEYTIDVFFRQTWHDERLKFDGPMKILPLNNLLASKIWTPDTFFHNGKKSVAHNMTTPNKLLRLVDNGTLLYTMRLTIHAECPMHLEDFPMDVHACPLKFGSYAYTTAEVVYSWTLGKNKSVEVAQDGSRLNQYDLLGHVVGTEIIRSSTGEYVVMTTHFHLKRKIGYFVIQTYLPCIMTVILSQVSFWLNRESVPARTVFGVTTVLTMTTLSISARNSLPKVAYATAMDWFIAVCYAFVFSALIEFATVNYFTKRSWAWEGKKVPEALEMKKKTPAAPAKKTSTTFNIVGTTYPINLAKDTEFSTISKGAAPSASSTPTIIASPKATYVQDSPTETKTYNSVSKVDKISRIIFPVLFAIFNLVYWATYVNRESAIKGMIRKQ
The experiment in a line: Modulation of GABA Aalpha3beta2 receptor expressed in Xenopus laevis oocytes assessed as potentiation of GABA-induced chloride current at holding potential -70 mV by two-microelectrode voltage clamp technique. In kind it is cell-based, Oocyte. An outline of the steps:
as §1

In data set [5] the target is T4, Gamma-aminobutyric acid receptor subunit alpha-5/beta-2 (Homo sapiens, UniProt P31644+P47870).
T4 sequence (P47870 whole entry): T1 sequence (P47870 whole entry)
T4 sequence (P31644 whole entry): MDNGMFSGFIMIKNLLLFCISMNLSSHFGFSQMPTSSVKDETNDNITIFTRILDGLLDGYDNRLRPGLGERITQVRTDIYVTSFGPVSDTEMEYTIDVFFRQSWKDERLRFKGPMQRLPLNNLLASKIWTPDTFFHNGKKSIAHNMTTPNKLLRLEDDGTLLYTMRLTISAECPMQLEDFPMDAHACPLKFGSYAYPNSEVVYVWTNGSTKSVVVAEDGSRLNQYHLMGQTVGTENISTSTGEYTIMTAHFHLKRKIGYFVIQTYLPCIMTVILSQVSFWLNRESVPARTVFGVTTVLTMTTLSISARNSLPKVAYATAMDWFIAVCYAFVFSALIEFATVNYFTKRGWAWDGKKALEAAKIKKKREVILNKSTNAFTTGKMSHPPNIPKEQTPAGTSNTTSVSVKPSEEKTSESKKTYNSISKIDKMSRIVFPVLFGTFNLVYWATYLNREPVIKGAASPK
Briefly: Modulation of GABA Aalpha5beta2 receptor expressed in Xenopus laevis oocytes assessed as potentiation of GABA-induced chloride current at holding potential -70 mV by two-microelectrode voltage clamp technique. In kind it is cell-based, Oocyte. In outline: as §1

The target of data set [6] is T5, GABA-A receptor; GABA-A site (alpha1/beta2 interface) (Homo sapiens) (UniProt P14867+P47870). The experiment in a line: Modulation of GABA Aalpha1beta2 receptor expressed in Xenopus laevis oocytes assessed as potentiation of GABA-induced chloride current at holding potential -70 mV by two-microelectrode voltage clamp technique relative to GABA. Type of data set: cell-based. The note with it: Oocyte. In outline: (§2)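 Oocytes were injected with α1, α2, α3 or α5 plus β2 cRNA at a 1:1 ratio and stored at 18 °C in ND96, pH 7.4. Enhancement was (I(GABA+compound)/IGABA)−1, and concentration-response data were Hill-fitted for EC50 and nH. Matched DMSO was ≤0.3%.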

The target in data set [7] is Gamma-aminobutyric acid receptor subunit alpha-2/beta-2 (Homo sapiens) (UniProt P47870+P47869). Briefly: Modulation of GABA Aalpha2beta2 receptor expressed in Xenopus laevis oocytes assessed as potentiation of GABA-induced chloride current at holding potential -70 mV by two-microelectrode voltage clamp technique relative to GABA. Type of data set: cell-based. The conditions noted are these: Oocyte. An outline of the steps:
as §2

In data set [8] the target is Gamma-aminobutyric acid receptor subunit alpha-3/ beta-2 (Homo sapiens) (UniProt P47870+P34903). The experiment in a line: Modulation of GABA Aalpha3beta2 receptor expressed in Xenopus laevis oocytes assessed as potentiation of GABA-induced chloride current at holding potential -70 mV by two-microelectrode voltage clamp technique relative to GABA. The note with it: Oocyte. In kind it is cell-based. In outline: as §2

Data set [9] addresses Gamma-aminobutyric acid receptor subunit alpha-5/beta-2 (Homo sapiens) (UniProt P47870+P31644). The experiment in a line: Modulation of GABA Aalpha5beta2 receptor expressed in Xenopus laevis oocytes assessed as potentiation of GABA-induced chloride current at holding potential -70 mV by two-microelectrode voltage clamp technique relative to GABA. The conditions noted are these: Oocyte. Type of data set: cell-based. An outline of the steps: as §2

The target in data set [10] is T5, GABA-A receptor; GABA-A site (alpha1/beta2 interface) (Homo sapiens). Briefly: Modulation of GABA Aalpha1beta2 receptor expressed in Xenopus laevis oocytes assessed as potentiation of GABA-induced chloride current at holding potential -70 mV at 30 uM by two-microelectrode voltage clamp technique relative to GABA. Type of data set: cell-based. The conditions noted are these: Oocyte. An outline of the steps: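 Single-concentration screen at 30 μM on α1β2 receptors (cRNA 1:1) in Xenopus oocytes. Enhancement was (I(GABA+compound)/IGABA)−1. DMSO was matched in control and test solutions, maximum 0.3% in the bath.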

The values that follow come from ChEMBL document CHEMBL1811845, “Modulation of GABAA-receptors by honokiol and derivatives: subtype selectivity and structure-activity relationship” (J Med Chem, 2011).

On to `CN1C(=O)CN=C(c2ccccc2)c2cc(Cl)ccc21`, for which the Activity in the data set on Oocyte amounted to 104%.

Consider `CCCc1cc(N)c(O)c(-c2ccc(OC)c(CCC)c2)c1`, for which the EC50 – broadly, the concentration at which the effect is half-maximal – in data set [1] is 9.2 µM; in data set [3], 3.2 µM; in data set [4], 8.4 µM; in data set [5], 5.3 µM. In addition, the logP (usually a log measure of how a compound divides between an organic and an aqueous phase) in data set [2] was determined as 5.38. For the same compound, the Smax was found to be 2260% in [6], 2980% in data set [7], 2380% in [8] and 1870% in data set [9]. In [10], the Activity turned out to be 2020%.

With `C=CCc1cc(NC(C)=O)c(O)c(-c2ccc(OC)c(CC=C)c2)c1`, the EC50 in data set [1] amounted to 3.8 µM; in [3], 7.9 µM; in [4], 9 µM; in data set [5], 2.3 µM. The logP in [2] was 4.75. Besides, the Smax in data set [6] was 2600%; in data set [7] it was 5200%; in data set [8] it was 3670%; in [9], 1010%. Besides, the Activity in data set [10] was determined as 2630%.
